Only some compounds are listed: those with a hit (about 2.3% of all), similar ones and a draw of the others.
TRPC4 inh = inhibitors of mouse TRPC4 channel, primary screen, Fluo4 calcium, HEK293 TRPC4beta/mu-opioid cells; AID 2247, 2010; B-score at 10 µM; DAMGO-evoked Fluo4 calcium flux; stronger effect = lower value; 0.39% of 300,000 active;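 active = B-score over 3 SD under the library average, no early fluorescence shift, positive overall ratio signal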
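Material: HEK293 cells with stable TRPC4beta plus mu-opioid receptor expression / Probe or stimulus: DAMGO in two steps, submaximal then maximal / Compound: single concentration per test compound / Technique: kinetic Fluo4 fluorescence imaging of calcium influx / Read-out: per-well B score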
TRPC4 PAM = positive allosteric modulators of TRPC4, primary screen, cell-based, mouse TRPC4beta, HEK293 mu-opioid, Fluo-4 calcium | Short transient receptor potential channel 4 (Mus musculus), Q9QUQ5 | DAMGO EC20, Fluo-4 Ca2+ flux; stronger effect = higher value | B-score at 10 µM | 0.42% of 310,000 active | AID 2227, 2009;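 active = B-score of calcium response area above 5 SD of library B-scores, with initial fluorescence ratio within 5 SD of library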;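 also: B-score of integrated fluorescence ratio over time as area under calcium response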
TRPC6 act = mouse TRPC6 channel activators, primary screen, cell-based, HEK293, membrane potential dye; Short transient receptor potential channel 6 (Mus musculus), Q61143; HEK293-TRPC6 membrane potential dye fluorescence; stronger effect = higher value; B-score at 10 µM; 0.13% of 310,000 active;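 active = B-score of the integrated fluorescence ratio above library mean plus 3 SD, and starting fluorescence ratio within library mean plus 5 SD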;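 also: higher score means more depolarization so channel activation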
TRPC4 act = activators of mouse TRPC4 channel, primary screen, Fluo4 calcium, HEK293 TRPC4beta/mu-opioid cells; Fluo4 calcium fluorescence; stronger effect = higher value; B-score at 10 µM; 0.49% of 310,000 active; AID 2237, 2010;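 active = B-score above 5 SD of library B-scores, and initial fluorescence ratio not above library mean plus 5 SD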;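 also: positive B-score marks a calcium rise read as TRPC4 activation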
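Test system: HEK293 cells stably co-expressing mouse TRPC4beta and mu-opioid receptor | Schedule: Fluo4 dye loading 45 min at room temperature, 110 s recording | Measured by: Kinetic Fluo4 calcium fluorescence, 5 s baseline at 1 Hz | Evaluation: B score of integrated ratio | Controls: Buffer (low) and maximal DAMGO (high)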
TRPC6 inh = mouse TRPC6 channel inhibitors, primary screen, cell-based, HEK293, membrane potential dye | B-score at 10 µM | ACh-evoked depolarization; stronger effect = lower value | 1.1% of 310,000 active | AID 2553, 2010;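 active = B-score under library mean minus 3 SD, initial fluorescence not abnormally high, positive integrated signal ratio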;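 also: B-score derived from integrated fluorescence ratio over the kinetic read; more negative B-score means stronger inhibition of depolarization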
* = called active by the depositor; i = inactive.

SMILES	TRPC4 inh	TRPC4 PAM	TRPC6 act	TRPC4 act	TRPC6 inh
CC(=O)OC(c1nc2ccccc2c(=O)n1C1CC2(OC1=O)c1ccccc1N1C(=O)C(C)(C)N(O)C12)C(C)C (stereo not given)	i	i	i	83*	i
CC(C)Cn1c(CN2CCN(C)C(CCO)C2)nc2ccccc21 (stereo not given)	i	19*	i	i	i
O=C(NCc1ccccc1)C1CCN(S(=O)(=O)c2ccc(Cl)cc2)CC1	i	i	i	i	i
O=[N+]([O-])c1cccc(OCC(O)CN2CCN(S(=O)(=O)c3cc(Cl)ccc3Cl)CC2)c1 (stereo not given)	i	i	i	i	i
Cc1ccc(C)c(N2CCN(C(=O)C3CCCN(c4ncnc5c4nc4n5CCCCC4)C3)CC2)c1 (stereo not given)	i	15*	i	i	i
Cc1cccc(-n2ccnc2CN2CCC(CO)(Cc3ccccc3)CC2)c1	-7*	i	i	i	i
COc1ccc(CN2CCN(Cc3ccccc3F)CC2)c(OC)c1	-5*	i	i	i	i
CCOc1ccc(N(C(=O)Cn2nnc3ccccc32)C(C(=O)NC(C)(C)CC)c2cccn2C)cc1 (stereo not given)	i	i	i	i	i
COc1ccc(OC)c(CN2CCC(CO)(CCOc3ccccc3)CC2)c1	i	i	i	i	i
NCC(c1ccc(Cl)cc1Cl)c1c[nH]c2ccccc12 (stereo not given)	i	26*	i	i	i
C=CCOc1ccc(CNc2ccc(NC(=O)CC(C)C)cc2)cc1OC	i	i	i	i	i
O=C(CCCN=C1NS(=O)(=O)c2ccccc21)OCC(=O)c1ccc(F)cc1	i	i	i	48*	i
COc1ccc(C2CC(=O)N3CN(c4ccc(C)c(Cl)c4)CSC3=C2C#N)cc1OC (stereo not given)	-6*	i	i	i	i
CCOC(=O)c1nnn(-c2nc(N3CCCC3)nc(N3CCCC3)n2)c1-c1ccccc1	i	i	i	i	i
O=C(NCCCN1CCN(CCCNC(=O)c2cccc(Cl)c2)CC1)c1cccc(Cl)c1	i	18*	i	i	i
N=c1c(C(=O)NC2CCCC2)cc2c(=O)n3ccccc3nc2n1CCCN1CCOCC1	i	i	i	i	i
Cc1cccc(OCCC(=O)NCC(c2ccccc2)N(C)C)c1 (stereo not given)	i	i	i	103*	i
COc1ccc(CCNc2nc(C)nc3c2oc2ccccc23)cc1OC	i	i	i	i	i
CN1CCN(c2ccccc2NC(=O)c2ccc(-c3ccc(Cl)c(Cl)c3)o2)CC1	i	i	i	i	i
COC(=O)C1=C(C)N(Cc2ccccc2)C(=NCCc2ccccn2)N[C@H]1c1cccc(F)c1	i	i	i	88*	i
CNS(=O)(=O)c1cc(-c2nnc(N3CCOCC3)c3ccccc23)ccc1C	i	i	i	i	i
O=C(NNC(=O)c1cc([N+](=O)[O-])ccc1Cl)c1cccs1	i	i	i	i	i
Cc1oc(-c2ccccc2F)nc1CS(=O)CC(=O)NC1CC1 (stereo not given)	i	i	i	i	i
COc1ccc(S(=O)(=O)Nc2ncccc2C)c2ccccc12	i	11*	i	i	i
CC1CCN(CC(=O)Nc2cccc(C(=O)Nc3cccc(C(F)(F)F)c3)c2)CC1	i	i	i	i	i
SMILES	TRPC4 inh	TRPC4 PAM	TRPC6 act	TRPC4 act	TRPC6 inh
Cc1cc(C)c(N=C2SCC(=O)N2Cc2ccco2)c(C)c1	-5*	i	i	i	i
Cc1ccccc1N(C(=O)c1snc(C(N)=O)c1N)C(C(=O)NCC1CCCO1)c1ccc(N(C)C)cc1 (stereo not given)	i	i	i	i	i
Cc1onc(-c2c(F)cccc2Cl)c1C(=O)N1CCN(c2ncc(Br)cn2)CC1	i	i	i	86*	i
COc1ccc(Oc2ccc(NC(=O)c3ccccc3C)cc2)cc1	i	i	i	i	i
COc1ccc(CNC(=O)CCCn2nc(C)c3c(C)n(-c4ccc(C)cc4)nc3c2=O)cc1	i	i	i	i	i
CCOC(=O)c1c(C)[nH]c(C(=O)N2CCN(c3ccc(OC)cc3)CC2)c1C	i	i	i	i	i
Cc1ccc(C(=O)C2=C(O)C(=O)N(Cc3cccnc3)C2c2ccc(Cl)c(Cl)c2)o1 (stereo not given)	-6*	i	i	i	i

From PubChem
